Series [1] can be described thus: Cytotoxicity in human HuH7 replicon cells infected with Dengue virus 2 NGC assessed as reduction in cell viability incubated for 48 hrs by Cell-titer-Glo reagent based assay. Set-up: species or system Huh-7. The procedure, abridged:
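Huh7 cells or Huh7 replicon cells plated, then held at 37 °C with 5% CO₂ overnight. Exposed to 2-fold serial compound dilutions for 48 h, in duplicate. Viability read with CellTiter-Glo and normalized to 0.45% DMSO wells set at 100%. CC50 from four-parameter logistic fit.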
Background: In antiviral work, replicon cells carry a viral genome segment that copies itself.

The subject of the next series is dengue virus type 4. Description: Antiviral activity against Dengue virus 4 D4MY01-22713 infected in human HuH7 replicon cells expressing Renilla luciferase and neomycin-resistance genes assessed as reduction in viral replication incubated for 48 hrs by luciferase reporter replicon-based assay. To be noted: D4MY01-22713, Huh-7, 48 h. The series is classed as functional, organism-based. The procedure, abridged: (§1)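 Huh7 cells stably carrying a Renilla luciferase/neomycin-resistance replicon (DENV-1 WestPac, DENV-2 NGC, DENV-3 D3MY05-34640 or DENV-4 D4MY01-22713). Cells seeded at 10k per well and incubated overnight at 37 °C, 5% CO2. Then exposed to 2-fold serial compound dilutions for 48 h, in duplicate. Luciferase read with a live-cell substrate. EC50 from four-parameter logistic fit.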

The test system of the next series is dengue virus type 3. Description: Antiviral activity against Dengue virus 3 D3MY05-34640 infected in human HuH7 replicon cells expressing Renilla luciferase and neomycin-resistance genes assessed as reduction in viral replication incubated for 48 hrs by luciferase reporter replicon-based assay. To be noted: D3MY05-34640, Huh-7, 48 h. The series is classed as functional, organism-based. The method in brief: as §1

In the next series the test system is dengue virus type 2. Description: Antiviral activity against Dengue virus 2 NGC infected in human HuH7 replicon cells expressing Renilla luciferase and neomycin-resistance genes assessed as reduction in viral replication incubated for 48 hrs by luciferase reporter replicon-based assay. It is filed as functional, organism-based. To be noted: Huh-7, 48 h. The method in brief: as §1

The test system of a further series is dengue virus type 1. The series can be described thus: Antiviral activity against Dengue virus 1 WestPac infected in human HuH7 replicon cells expressing Renilla luciferase and neomycin-resistance genes assessed as reduction in viral replication incubated for 48 hrs by luciferase reporter replicon-based assay. It is filed as functional, organism-based. The following applies: Huh-7, 48 h. The method in brief: as §1

The CC50 is the concentration that lowers cell viability or growth by half. Usually EC50 stands for the concentration needed to bring the measured effect to its halfway point. In the case of `COCCCN1C(=O)[C@]2(CC(=O)Nc3c2nnn3[C@@H](C)c2ccc(Cl)cc2)c2cc(Cl)ccc21`, the CC50 at 48 h in series [1] was over 10 µM. Further, the EC50 with dengue virus type 4 was over 5 µM; in the series on dengue virus type 3, 0.009 µM; with dengue virus type 2, 0.04 µM; with dengue virus type 1 it was over 5 µM.
On to `COCOCCN1C(=O)[C@]2(CC(=O)Nc3c2nnn3[C@@H](C)c2ccc(Cl)cc2)c2cc(Cl)ccc21`, for which the CC50 at 48 h in series [1] is over 10 µM. Besides, the concentration for a half-maximal effect (EC50) was over 5 µM in the series on dengue virus type 4, 0.019 µM in the series on dengue virus type 3, 0.092 µM in the series on dengue virus type 2 and over 5 µM in the series with dengue virus type 1.
In the case of `C[C@@H](c1ccc(Cl)cc1)n1nnc2c1NC(=O)C[C@]21C(=O)N(CCN2CCC2)c2ccc(Cl)cc21`, the CC50 at 48 h in series [1] is over 10 µM. The 50% effective concentration (EC50) in the series with dengue virus type 4 is over 5 µM; with dengue virus type 3 it was 0.007 µM; in the series with dengue virus type 2 it was 0.067 µM; in the series with dengue virus type 1, over 5 µM.
With `C[C@@H](c1ccc(Cl)cc1)n1nnc2c1N(C)C(=O)C(C)(C)[C@]21C(=O)N(C)c2ccc(Cl)cc21`, in series [1], the CC50 at 48 h is over 10 µM. For the same compound, the EC50 with dengue virus type 4, in the series with dengue virus type 3, in the series on dengue virus type 2 and in the series with dengue virus type 1 was over 5 µM in each case.
Consider `C[C@@H](c1ccc(Cl)cc1)n1nnc2c1NC(=O)C[C@]21C(=O)N(CCC(C)(C)C)c2ccc(Cl)cc21`, for which the CC50 at 48 h in series [1] was over 10 µM. For the same compound, the concentration for a half-maximal effect (EC50) turned out to be 3.9 µM in the series on dengue virus type 4, 0.082 µM in the series with dengue virus type 3, 0.87 µM in the series with dengue virus type 2 and 1.1 µM with dengue virus type 1.
In the case of `C[C@@H](c1ccc(Cl)cc1)n1nnc2c1NC(=O)C[C@]21C(=O)N(CCCN2CCCCC2)c2ccc(Cl)cc21`, in series [1], the cytotoxic concentration (CC50) at 48 h is over 10 µM. In addition, the EC50 with dengue virus type 4 was over 5 µM; in the series with dengue virus type 3 it was 0.012 µM; with dengue virus type 2 it was 0.13 µM; with dengue virus type 1, over 5 µM.
Take `C[C@@H](c1ccc(Cl)cc1)n1nnc2c1NC(=O)C[C@]21C(=O)N(CCCCCCN(C)C)c2ccc(Cl)cc21`: the CC50 at 48 h in series [1] was over 10 µM. The EC50 was over 5 µM in the series with dengue virus type 4, 0.066 µM in the series on dengue virus type 3, 0.9 µM with dengue virus type 2 and 1.5 µM in the series on dengue virus type 1.
With `C[C@@H](c1ccc(Cl)cc1)n1nnc2c1NC(=O)C[C@]21C(=O)N(CCCCCCCCBr)c2ccc(Cl)cc21`, in series [1], the CC50 at 48 h is over 10 µM. In addition, in the series on dengue virus type 2, the EC50 is over 5 µM.
Regarding `C[C@@H](c1ccc(Cl)cc1)n1nnc2c1NC(=O)C[C@]21C(=O)N(Cc2ccc(Cl)cc2)c2ccc(Cl)cc21`, in series [1], the CC50 at 48 h is over 10 µM. The EC50 in the series with dengue virus type 4 is 6.5 µM; in the series on dengue virus type 3, 0.2 µM; in the series with dengue virus type 2, 3.3 µM; with dengue virus type 1 it was 2.2 µM.
For `C[C@@H](c1ccc(Cl)cc1)n1nnc2c1NC(=O)C[C@]21C(=O)N(CCF)c2ccc(Cl)cc21`, in that order: over 10 µM, over 5 µM, 0.009 µM, 0.038 µM and over 5 µM.
For `CCOC(CN1C(=O)[C@]2(CC(=O)Nc3c2nnn3[C@@H](C)c2ccc(Cl)cc2)c2cc(Cl)ccc21)OCC`, in that order: over 10 µM, over 5 µM, 0.076 µM, 0.29 µM and over 5 µM.
Take `C[C@@H](c1ccc(Cl)cc1)n1nnc2c1NC(=O)C[C@]21C(=O)N(Cc2cccnc2)c2ccc(Cl)cc21`: the half-maximal cytotoxic concentration (CC50) at 48 h in series [1] is over 10 µM. For the same compound, the 50% effective concentration (EC50) in the series on dengue virus type 4 is over 5 µM; in the series with dengue virus type 3, 0.021 µM; with dengue virus type 2, 0.029 µM; with dengue virus type 1 it was 3.2 µM.
For `C[C@@H](c1ccc(Cl)cc1)n1nnc2c1NC(=O)C[C@]21C(=O)N(Cc2cccc(F)c2)c2ccc(Cl)cc21`, in that order: over 10 µM, over 5 µM, 0.051 µM, 0.29 µM and 10 µM.
For `C=CCN1C(=O)[C@]2(CC(=O)Nc3c2nnn3[C@@H](C)c2ccc(Cl)cc2)c2cc(Cl)ccc21`, in that order: over 10 µM, over 5 µM, 0.005 µM, 0.038 µM and 2.1 µM.
The like results for `CCCCN1C(=O)[C@]2(CC(=O)Nc3c2nnn3[C@@H](C)c2ccc(Cl)cc2)c2cc(Cl)ccc21` were, in that order, over 10 µM, over 5 µM, 0.018 µM, 0.075 µM and 1.3 µM.
Turning to `C[C@@H](c1ccc(Cl)cc1)n1nnc2c1NC(=O)C[C@]21C(=O)N(CCCCCCBr)c2ccc(Cl)cc21`, in series [1], the CC50 at 48 h is over 10 µM. For the same compound, the concentration for a half-maximal effect (EC50) in the series on dengue virus type 2 stood at 3 µM.
Take `C[C@@H](c1ccc(Cl)cc1)n1nnc2c1NC(=O)C[C@]21C(=O)N(Cc2ccncc2)c2ccc(Cl)cc21`: in series [1], the cytotoxic concentration (CC50) at 48 h was over 10 µM. The EC50 was over 5 µM in the series on dengue virus type 4, 0.025 µM in the series on dengue virus type 3, 0.072 µM with dengue virus type 2 and over 5 µM in the series on dengue virus type 1.
As for `C[C@@H](c1ccc(Cl)cc1)n1nnc2c1NC(=O)C[C@]21C(=O)N(CC2CC2)c2ccc(Cl)cc21`, the CC50 at 48 h in series [1] was over 10 µM. The half-maximal effective concentration (EC50) in the series on dengue virus type 4 is over 5 µM; in the series on dengue virus type 3, 0.017 µM; with dengue virus type 2, 0.11 µM; in the series with dengue virus type 1, 3.1 µM.
For `C[C@@H](c1ccc(Cl)cc1)n1nnc2c1NC(=O)C[C@]21C(=O)N(Cc2ccccc2)c2ccc(Cl)cc21`, the CC50 at 48 h in series [1] is over 10 µM. Further, the EC50 in the series on dengue virus type 4 is over 5 µM; in the series on dengue virus type 3 it was 0.02 µM; with dengue virus type 2 it was 0.15 µM; with dengue virus type 1, 2 µM.
The like results for `C[C@@H](c1ccc(Cl)cc1)n1nnc2c1NC(=O)C[C@]21C(=O)N(CCCBr)c2ccc(Cl)cc21` were, in that order, over 10 µM, 3.2 µM, 0.076 µM, 0.25 µM and 2.4 µM.
In the case of `C[C@@H](c1ccc(Cl)cc1)n1nnc2c1NC(=O)C[C@]21C(=O)N(CCCCN2CCCCC2)c2ccc(Cl)cc21`, the CC50 at 48 h in series [1] is over 10 µM. Moreover, the EC50 with dengue virus type 4 was over 5 µM; in the series with dengue virus type 3, 0.078 µM; in the series with dengue virus type 2, 0.35 µM; in the series on dengue virus type 1, over 5 µM.
Consider `C[C@@H](c1ccc(Cl)cc1)n1nnc2c1NC(=O)C[C@]21C(=O)N(CCCN2CCOCC2)c2ccc(Cl)cc21`, for which the CC50 at 48 h in series [1] was over 10 µM. The EC50 was over 5 µM in the series on dengue virus type 4, 0.005 µM with dengue virus type 3, 0.076 µM with dengue virus type 2 and over 5 µM with dengue virus type 1.
In the case of `C[C@@H](c1ccc(Cl)cc1)n1nnc2c1NC(=O)C[C@]21C(=O)N(CCN2CCCCC2)c2ccc(Cl)cc21`, the CC50 at 48 h in series [1] was over 10 µM. For the same compound, the half-maximal effective concentration (EC50) in the series with dengue virus type 4 was over 5 µM; with dengue virus type 3, 0.005 µM; with dengue virus type 2 it was 0.074 µM; in the series with dengue virus type 1, over 5 µM.
Regarding `CCCCCCCCCCN1C(=O)[C@]2(CC(=O)Nc3c2nnn3[C@@H](C)c2ccc(Cl)cc2)c2cc(Cl)ccc21`, the CC50 at 48 h in series [1] is over 10 µM. The EC50 was 7.3 µM in the series on dengue virus type 4, 1.2 µM in the series on dengue virus type 3, over 10 µM in the series on dengue virus type 2 and 3.4 µM in the series on dengue virus type 1.
In the case of `CC(C)N1C(=O)[C@]2(CC(=O)N(C(C)C)c3c2nnn3[C@@H](C)c2ccc(Cl)cc2)c2cc(Cl)ccc21`, the cytotoxic concentration (CC50) at 48 h in series [1] was over 10 µM. In addition, the EC50 was 3 µM in the series with dengue virus type 4, 1.5 µM with dengue virus type 3, over 10 µM in the series on dengue virus type 2 and 3.8 µM in the series with dengue virus type 1.
In the case of `C[C@@H](c1ccc(Cl)cc1)n1nnc2c1NC(=O)C[C@]21C(=O)N(CCN(C)CCS(C)(=O)=O)c2ccc(Cl)cc21`, the half-maximal cytotoxic concentration (CC50) at 48 h in series [1] was over 10 µM. The EC50 is over 5 µM in the series with dengue virus type 4, 0.018 µM in the series with dengue virus type 3, 0.077 µM in the series with dengue virus type 2 and over 5 µM in the series on dengue virus type 1.
For `CCCN1C(=O)[C@]2(CC(=O)Nc3c2nnn3[C@@H](C)c2ccc(Cl)cc2)c2cc(Cl)ccc21`, the CC50 at 48 h in series [1] was over 10 µM. Further, the EC50 with dengue virus type 4 was over 5 µM; in the series with dengue virus type 3, 0.01 µM; in the series on dengue virus type 2, 0.071 µM; with dengue virus type 1, 1.9 µM.
For `C[C@@H](c1ccc(Cl)cc1)n1nnc2c1NC(=O)C[C@]21C(=O)N(CCN2CCN(C)CC2)c2ccc(Cl)cc21`, in that order: over 10 µM, over 5 µM, 0.03 µM, 0.3 µM and over 5 µM.
For `C[C@@H](c1ccc(Cl)cc1)n1nnc2c1NC(=O)C[C@]21C(=O)N(CCCCCCCCCCN(C)C)c2ccc(Cl)cc21`, in that order: over 10 µM, 3.5 µM, 0.098 µM, 3.5 µM and 2.7 µM.
The like results for `C[C@@H](c1ccc(Cl)cc1)n1nnc2c1NC(=O)C[C@]21C(=O)N(CCN2CCCC2)c2ccc(Cl)cc21` were, in that order, over 10 µM, over 5 µM, 0.006 µM, 0.038 µM and over 5 µM.
`C[C@@H](c1ccc(Cl)cc1)n1nnc2c1NC(=O)C[C@]21C(=O)N(CC(=O)O)c2ccc(Cl)cc21`: the CC50 at 48 h in series [1] is over 10 µM. In addition, in the series with dengue virus type 2, the EC50 turned out to be 2.4 µM.

The record behind these values is ChEMBL document CHEMBL4414551, “Design, Synthesis, and Biological Evaluation of Substituted 4,6-Dihydrospiro[[1,2,3]triazolo[4,5-b]pyridine-7,3'-indoline]-2',5(3H)-dione Analogues as Potent NS4B Inhibitors for the Treatment of Dengue Virus Infection” (J Med Chem, 2019).
